Laboratory results: ChEMBL document CHEMBL1154054, “Novel 4-(morpholin-4-yl)-N'-(arylidene)benzohydrazides: synthesis, antimycobacterial activity and QSAR investigations” (Eur J Med Chem, 2009)

What was measured:
Type in all cases: functional
[1] = test system: Mycobacterium tuberculosis; test: Antimycobacterial activity against multidrug resistant Mycobacterium tuberculosis at 0.5 ug/ml after 72 hrs by LRP assay
Summary of the method: (§1)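 Luciferase reporter phage assay on M. tuberculosis (H37Rv, or clinical isolates resistant to S, H, R and E). Each sample had two drug-free controls and four drug concentrations, incubated 72 h at 37 °C. High-titer phAE129 phage plus 0.1 M CaCl₂ was added, then 4 h at 37 °C. Equal volume D-luciferin (0.3 mM, pH 4.5 citrate) was added; RLU integrated 10 s, duplicate mean; % RLU reduction vs control.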

[2] = test system: Mycobacterium tuberculosis; test: Antimycobacterial activity against multidrug resistant Mycobacterium tuberculosis at 0.05 ug/ml after 72 hrs by LRP assay; summary of the method: as §1
[3] = test system: Mycobacterium tuberculosis; test: Antimycobacterial activity against multidrug resistant Mycobacterium tuberculosis at 10 ug/ml after 72 hrs by LRP assay; summary of the method: as §1
[4] = test system: Mycobacterium tuberculosis; test: Antimycobacterial activity against multidrug resistant Mycobacterium tuberculosis at 5 ug/ml after 72 hrs by LRP assay; summary of the method: as §1

SMILES | Activity [1] [%] | Activity [2] [%] | Activity [3] [%] | Activity [4] [%]
O=C(N/N=C/c1ccc(F)cc1)c1ccc(N2CCOCC2)cc1 | 86.33 | 83.22 | 95.09 | 93.28
O=C(N/N=C/c1ccc(O)cc1)c1ccc(N2CCOCC2)cc1 | 73.58 | 43.92 | 88.45 | 88.08
O=C(N/N=C1\C=CCO1)c1ccc(N2CCOCC2)cc1 | 86.92 | 58.54 | 93.72 | 92.52
O=C(N/N=C\C=C\c1ccccc1)c1ccc(N2CCOCC2)cc1 | 85.67 | 55.7 | 92.1 | 91.61
COc1cc(/C=N/NC(=O)c2ccc(N3CCOCC3)cc2)cc(OC)c1OC | 96.88 | 35.83 | 90.24 | 90.29
O=C(N/N=C/c1ccc(Cl)cc1)c1ccc(N2CCOCC2)cc1 | 89.91 | 67.15 | 94.29 | 91.19
O=C(N/N=C/c1cccc([N+](=O)[O-])c1)c1ccc(N2CCOCC2)cc1 | 87.17 | 29.92 | 88.86 | 90.07
CN(C)c1ccc(/C=N/NC(=O)c2ccc(N3CCOCC3)cc2)cc1 | 90.72 | 48.14 | 95.02 | 93.18
Cc1ccc(/C=N/NC(=O)c2ccc(N3CCOCC3)cc2)cc1 | 87.24 | 48.49 | 91.37 | 90.83
COc1ccc(/C=N/NC(=O)c2ccc(N3CCOCC3)cc2)cc1 | 82.97 | 56.53 | 90.36 | 89.33
NNC(=O)c1ccncc1 [ISONIAZID] | 89.6 | 84.37 | 94.7 | 95.85
